# Test results published in ChEMBL document CHEMBL1126799, “Synthesis of antimicrobial agents. 5. In vivo metabolism of 7-(4-hydroxypiperazin-1-yl)quinolones” (1993).
# Assays:
# [1] = test system: Staphylococcus aureus; assay: Tested in vitro against Staphylococcus aureus FDA209P JC-1 by agar dilution method; assay type: functional
# Method in brief: (§1)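 MIC by 2-fold agar dilution on Mueller–Hinton agar (footnote says sensitivity test agar).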
# [2] = test system: Bacillus subtilis; assay: Tested in vitro against Bacillus subtilis ATCC 6633 by agar dilution method; assay type: functional; method in brief: as §1
# [3] = test system: Proteus vulgaris; assay: Tested in vitro against Proteus vulgaris OX-19 by agar dilution method; assay type: functional; method in brief: as §1
# [4] = test system: Escherichia coli; assay: Tested in vitro against Escherichia coli NIHJ JC-2 by agar dilution method; assay type: functional; method in brief: as §1
# [5] = test system: Serratia marcescens; assay: Tested in vitro against Serratia marcescens IAM1184 by agar dilution method; assay type: functional; method in brief: as §1
# [6] = test system: Pseudomonas aeruginosa; assay: Tested in vivo against Pseudomonas aeruginosa E-2 in mice after peroral dose of drug with 0.5% sodium carboxy methyl cellulose; assay type: functional; conditions: po
# Method in brief: (§2)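 Mice infected, then given compound orally 1 h post-infection as a suspension in 0.5% sodium CMC. ED50 calculated from cumulative mortality on day 7 post-infection by shortened Weil method.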
# [7] = test system: Staphylococcus aureus; assay: Tested in vitro against Staphylococcus aureus IID803 by agar dilution method; assay type: functional; method in brief: as §1
# [8] = test system: Pseudomonas aeruginosa; assay: Tested in vitro against Pseudomonas aeruginosa IFO3445 by agar dilution method; assay type: functional; method in brief: as §1
# [9] = test system: Salmonella typhimurium; assay: Tested in vitro against Salmonella Typhimurium IID971 by agar dilution method; assay type: functional, Salmonella enterica subsp. enterica serovar Typhimurium; conditions: Salmonella enterica; method in brief: as §1
# [10] = test system: Staphylococcus aureus; assay: Tested in vivo against Staphylococcus aureus IID803 in mice after peroral dose of drug with 0.5% sodium carboxy methyl cellulose; assay type: functional; conditions: po; method in brief: as §2
# [11] = test system: Klebsiella pneumoniae; assay: Tested in vitro against Klebsiella pneumoniae PCI-602 by agar dilution method; assay type: functional; method in brief: as §1
# [12] = test system: Staphylococcus epidermidis; assay: Tested in vitro against Staphylococcus epidermidis IAM12896 by agar dilution method; assay type: functional; method in brief: as §1
# [13] = test system: Pseudomonas aeruginosa; assay: Tested in vitro against Pseudomonas aeruginosa E-2 by agar dilution method; assay type: functional; method in brief: as §1
SMILES,MIC [1] [µg/mL],MIC [2] [µg/mL],MIC [3] [µg/mL],MIC [4] [µg/mL],MIC [5] [µg/mL],ED50 [6] [mg/kg],MIC [7] [µg/mL],MIC [8] [µg/mL],MIC [9] [µg/mL],ED50 [10] [mg/kg],MIC [11] [µg/mL],MIC [12] [µg/mL],MIC [13] [µg/mL]
CC1CN(c2c(F)cc3c(=O)c(C(=O)O)cn(C4CC4)c3c2F)CC(C)N1 (stereo unspecified),0.39,0.1,0.1,0.1,0.78,11.7,0.39,3.13,0.1,2.21,0.025,0.78,3.13
O=C(O)c1cn(C2CC2)c2c(F)c(N3CCNCC3)c(F)cc2c1=O,0.2,0.1,0.05,0.05,0.39,6.7,0.39,0.78,0.025,5.82,0.025,0.78,0.78
CC1CN(c2c(F)cc3c(=O)c(C(=O)O)cn(C4CC4)c3c2F)CCN1 (stereo unspecified),0.39,0.05,0.05,0.05,0.39,8.84,0.2,1.56,0.025,2.21,0.0125,0.78,1.56
CC1CN(c2c(F)cc3c(=O)c(C(=O)O)cn(C4CC4)c3c2F)CC(C)N1O (stereo unspecified),0.2,0.05,0.39,0.78,6.25,35.4,0.2,12.5,0.78,1.67,0.1,0.39,12.5
CC1CN(c2c(F)cc3c(=O)c(C(=O)O)cn(C4CC4)c3c2F)CCN1O (stereo unspecified),0.39,0.025,0.1,0.1,0.78,22.9,0.2,3.13,0.05,1.67,0.025,0.78,3.13
O=C(O)c1cn(C2CC2)c2c(F)c(N3CCN(O)CC3)c(F)cc2c1=O,0.39,0.05,0.05,0.1,0.78,4.81,0.39,1.56,0.025,3.34,0.025,0.78,1.56
O=C(O)c1cn(C2CC2)c2cc(N3CCNCC3)c(F)cc2c1=O [CIPROFLOXACIN],0.39,0.1,0.05,,0.39,30.8,0.78,0.78,0.025,35.4,0.025,1.56,0.78
CCn1cc(C(=O)O)c(=O)c2cc(F)c(N3CCNCC3)cc21 [NORFLOXACIN],0.39,0.39,0.2,0.39,0.78,107,1.56,3.13,0.1,91.7,0.1,3.13,3.13
CC1COc2c(N3CCN(C)CC3)c(F)cc3c(=O)c(C(=O)O)cn1c23 (stereo unspecified) [OFLOXACIN],0.39,0.2,0.1,0.2,0.78,54.5,0.78,3.13,0.1,8.84,0.1,0.78,3.13
